ChEMBL document CHEMBL2331117 (J Med Chem, 2013)

Legend:
[1] = Drug uptake in tumor of athymic mouse xenografted with human PC3 cells at 100 mg/kg, po after 4 hrs; assay type: ADME, organism-based, Neoplasm, PC-3; set-up: dose 100 mg/kg, route oral; settings: read-out: Drug uptake
Procedure, shortened: (§1)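 PC-3 cells (3 × 10⁶, passages 10–14, in ice-cold HBSS) were implanted sc in 5–8 week old male nude mice. Tumors of 200–500 mg received a single oral 100 mg/kg dose. Plasma and tumor were collected at 1, 4, 8, 16, 24 and 32 h and homogenized in buffer. Lysates were pooled per group (n = 5), and phospho-proteins were measured by Western blot normalized to α-tubulin.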

[2] = Cmax in CD rat at 3 mg/kg, po; assay type: ADME, organism-based; set-up: dose 3 mg/kg, route oral; settings: in vivo
Procedure, shortened: (§2)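 Single-dose PK: female athymic nude mice (10 mg/kg), female CD rats and male beagle dogs (3 mg/kg), male cynomolgus monkeys (3 mg/kg), given iv and by oral gavage. Solution in EPW (5% ethanol/45% PEG400/water), with 1:2 HCl (m/m) for mouse, rat and dog and 1:1.5 HCl (m/m) for monkey. Plasma levels followed over 24 h.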

[3] = Cmax in athymic nude mouse at 10 mg/kg, po; assay type: ADME, organism-based; set-up: dose 10 mg/kg, route oral; settings: in vivo; procedure, shortened: as §2
[4] = Plasma concentration in mouse at 100 mg/kg, po after 4 hrs; assay type: ADME, organism-based; set-up: dose 100 mg/kg, route oral
[5] = biological target: CDK3/cyclin E (Homo sapiens, UniProt O96020+P24864+Q00526); assay: Inhibition of CDK3/Cyclin E (unknown origin); assay type: protein-complex assay
[6] = Plasma concentration in athymic mouse plasma xenografted with human PC3 cells at 100 mg/kg, po after 1 hr; assay type: ADME, organism-based, PC-3; set-up: dose 100 mg/kg, route oral
[7] = Plasma concentration in athymic mouse plasma xenografted with human PC3 cells at 100 mg/kg, po after 4 hrs; assay type: ADME, organism-based, PC-3; set-up: dose 100 mg/kg, route oral
[8] = biological target: Ribosomal protein S6 kinase beta-1 (Homo sapiens, UniProt P23443); assay: Inhibition of p70S6K (unknown origin)
[9] = tested on: Mus musculus; assay: In vivo inhibition of mTORC1-mediated phosphorylation of p70S6K at […] in human PC3 cells xenografted into athymic nude mouse at 100 mg/kg, po after 32 hrs by Western blotting analysis relative to control; assay type: functional; settings: PC-3, 32 h
Procedure, shortened: (§3)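 PC-3 cells grown in DMEM with 20% FBS were implanted subcutaneously at 3 × 10^6 cells in ice-cold HBSS into the hindflank of 5−8 week old male nude mice. At tumor size 200−500 mg, mice received a single oral dose of 100 mg/kg. Plasma and tumors were collected at 1, 4, 8, 16, 24 and 32 h. Tumor lysates from each group (n = 5) were pooled. Phospho-proteins were quantified by Western blot and normalized to α-tubulin.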

[10] = biological target: RAF proto-oncogene serine/threonine-protein kinase (Homo sapiens, UniProt P04049); assay: Inhibition of cRAF (unknown origin)
[11] = tested on: Plasma; assay: Plasma concentration in athymic mouse plasma xenografted with human PC3 cells at 100 mg/kg, po after 32 hrs; assay type: ADME, organism-based, PC-3; set-up: dose 100 mg/kg, route oral; settings: in vivo, BLD = below limit of detection
[12] = tested on: Mus musculus; assay: In vivo inhibition of mTORC1-mediated phosphorylation of p70S6K at […] in human MCF7 cells xenografted into athymic nude mouse at 100 mg/kg, po after 1 hr by Western blotting analysis relative to control; assay type: functional; settings: MCF7, 1 h
Procedure, shortened: (§4)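 MCF-7 cells (DMEM, 10% FBS) were implanted subcutaneously at 5 × 10^6 cells in 50% cold HBSS/50% growth-factor-reduced matrigel into the hindflank of 5−8 week old female nude mice. At tumor size 40−150 mg, mice received a single oral dose of 100 mg/kg. Tumor lysates were pooled per group. Phospho-AKT (S473, T308), p70S6K (T389), S6 (S240/244) and 4E-BP1 (T37/46) were measured by Western blot normalized to α-tubulin.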

[13] = biological target: Receptor tyrosine-protein kinase erbB-2 (Homo sapiens, UniProt P04626); assay: Inhibition of ERBB2 (unknown origin)
Procedure, shortened: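 Part of a 141-protein-kinase selectivity panel run either in house or by an outside contract lab. IC50 is reported as the average of at least two determinations.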

[14] = tested on: Mus musculus; assay: In vivo inhibition of mTORC2-mediated phosphorylation of AKT at […] in human MCF7 cells xenografted into athymic nude mouse at 100 mg/kg, po after 8 hrs by Western blotting analysis relative to control; assay type: functional; settings: MCF7, 8 h
Procedure, shortened: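 Human MCF-7 cells were implanted subcutaneously into the hindflank of female nude mice aged 5−8 weeks, at 5 × 10^6 cells in 50% cold HBSS/50% growth-factor-reduced matrigel. At a tumor size of 40−150 mg, mice got one oral dose. Tumor lysates were pooled per group. Phospho-AKT (T308) was read by Western blot and normalized to α-tubulin.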

[15] = Drug uptake in tumor of athymic mouse xenografted with human PC3 cells at 100 mg/kg, po after 16hrs; assay type: ADME, organism-based, Neoplasm, PC-3; set-up: dose 100 mg/kg, route oral; settings: read-out: Drug uptake; procedure, shortened: as §1
[16] = biological target: Tyrosine-protein kinase JAK2 (Homo sapiens, UniProt O60674); assay: Inhibition of JAK2 (unknown origin)
[17] = Metabolic stability in monkey liver microsomes after 30 mins; assay type: ADME, Macaca mulatta, Microsome; settings: rhesus monkey, read-out: Stability
[18] = Cmax in CD rat at 3 mg/kg, iv; assay type: ADME, organism-based; set-up: dose 3 mg/kg, route intravenous; settings: in vivo; procedure, shortened: as §2
[19] = biological target: Vascular endothelial growth factor receptor 2 (Homo sapiens, UniProt P35968); assay: Inhibition of KDR (unknown origin)
[20] = tested on: Mus musculus; assay: In vivo inhibition of mTORC1-mediated phosphorylation of p70S6K at […] in human MCF7 cells xenografted into athymic nude mouse at 100 mg/kg, po after 4 hrs by Western blotting analysis relative to control; assay type: functional; settings: MCF7, 4 h; procedure, shortened: as §4
[21] = tested on: Mus musculus; assay: In vivo inhibition of mTORC1-mediated phosphorylation of p70S6K at […] in human MCF7 cells xenografted into athymic nude mouse at 100 mg/kg, po after 24 hrs by Western blotting analysis relative to control; assay type: functional; settings: MCF7, 24 h; procedure, shortened: as §4
[22] = Plasma concentration in athymic mouse plasma xenografted with human MCF7 cells at 100 mg/kg, po after 8 hrs; assay type: ADME, organism-based; set-up: dose 100 mg/kg, route oral
[23] = tested on: Mus musculus; assay: In vivo inhibition of mTORC1-mediated phosphorylation of pS6 at (serine 240/244) in human MCF7 cells xenografted into athymic nude mouse at 100 mg/kg, po after 8 hrs by Western blotting analysis relative to control; assay type: functional; settings: MCF7, 8 h; procedure, shortened: as §4
[24] = tested on: Mus musculus; assay: In vivo inhibition of mTORC1-mediated phosphorylation of 4EBP1 at ([…]) in human MCF7 cells xenografted into athymic nude mouse at 100 mg/kg, po after 1 hr by Western blotting analysis relative to control; assay type: functional; settings: MCF7, 1 h
[25] = Volume of distribution at steady state in athymic nude mouse at 10 mg/kg, iv; assay type: ADME, organism-based; set-up: dose 10 mg/kg, route intravenous; settings: in vivo, read-out: Vdss
[26] = biological target: Phosphatidylinositol 4,5-bisphosphate 3-kinase catalytic subunit alpha isoform (Homo sapiens, UniProt P42336); assay: Inhibition of PI3Kalpha (unknown origin)
Procedure, shortened: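 PI3Kα activity was read as the percentage of ATP consumed, by luciferase–luciferin chemiluminescence (Kinase-Glo). The reaction ran about 2 h at ambient temperature, with ATP consumption kept to 40–60%. Values are the mean of n ≥ 2.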

[27] = tested on: Mus musculus; assay: In vivo inhibition of mTORC1-mediated phosphorylation of 4EBP1 at ([…]) in human PC3 cells xenografted into athymic nude mouse at 100 mg/kg, po after 16 hrs by Western blotting analysis relative to control; assay type: functional; settings: PC-3, 16 h; procedure, shortened: as §3
[28] = Clearance in athymic nude mouse at 10 mg/kg, iv; assay type: ADME, organism-based; set-up: dose 10 mg/kg, route intravenous; settings: in vivo; procedure, shortened: as §2

Chain of Vascular endothelial growth factor receptor 2 (P35968 whole entry): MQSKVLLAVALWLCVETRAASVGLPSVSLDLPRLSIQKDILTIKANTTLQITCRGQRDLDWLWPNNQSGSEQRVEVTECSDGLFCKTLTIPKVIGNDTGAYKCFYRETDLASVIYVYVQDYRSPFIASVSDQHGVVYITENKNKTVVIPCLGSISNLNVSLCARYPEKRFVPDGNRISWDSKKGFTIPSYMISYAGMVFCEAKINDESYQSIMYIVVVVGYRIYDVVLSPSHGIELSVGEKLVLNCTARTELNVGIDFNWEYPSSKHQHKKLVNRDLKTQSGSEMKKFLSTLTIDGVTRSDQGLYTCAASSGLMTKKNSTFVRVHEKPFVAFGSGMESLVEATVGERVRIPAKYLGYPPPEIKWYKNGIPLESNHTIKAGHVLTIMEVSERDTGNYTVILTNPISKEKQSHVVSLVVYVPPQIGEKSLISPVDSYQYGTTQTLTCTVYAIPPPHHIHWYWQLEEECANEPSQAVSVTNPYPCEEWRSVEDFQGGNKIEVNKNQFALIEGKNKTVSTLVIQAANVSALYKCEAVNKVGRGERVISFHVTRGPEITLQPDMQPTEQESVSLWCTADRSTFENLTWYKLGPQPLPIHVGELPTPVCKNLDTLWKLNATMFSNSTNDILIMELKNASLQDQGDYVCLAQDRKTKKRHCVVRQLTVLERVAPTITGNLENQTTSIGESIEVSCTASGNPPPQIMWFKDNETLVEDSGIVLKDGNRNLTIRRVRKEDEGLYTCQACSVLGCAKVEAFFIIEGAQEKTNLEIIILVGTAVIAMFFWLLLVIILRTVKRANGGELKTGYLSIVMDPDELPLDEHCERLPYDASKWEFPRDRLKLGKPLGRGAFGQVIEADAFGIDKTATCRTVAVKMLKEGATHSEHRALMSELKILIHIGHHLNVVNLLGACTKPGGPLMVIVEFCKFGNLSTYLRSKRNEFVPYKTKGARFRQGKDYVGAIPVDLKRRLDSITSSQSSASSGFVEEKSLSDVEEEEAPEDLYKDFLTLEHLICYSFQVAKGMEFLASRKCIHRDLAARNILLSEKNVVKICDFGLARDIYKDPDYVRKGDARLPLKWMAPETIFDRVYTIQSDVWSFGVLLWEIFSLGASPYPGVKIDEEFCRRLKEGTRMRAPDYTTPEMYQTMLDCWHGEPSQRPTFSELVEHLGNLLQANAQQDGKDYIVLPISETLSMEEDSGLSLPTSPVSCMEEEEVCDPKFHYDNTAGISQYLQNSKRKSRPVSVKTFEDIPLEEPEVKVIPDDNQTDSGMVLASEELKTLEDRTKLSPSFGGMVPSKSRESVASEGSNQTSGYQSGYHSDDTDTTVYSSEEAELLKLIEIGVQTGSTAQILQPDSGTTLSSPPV
Chain of Receptor tyrosine-protein kinase erbB-2 (P04626 whole entry): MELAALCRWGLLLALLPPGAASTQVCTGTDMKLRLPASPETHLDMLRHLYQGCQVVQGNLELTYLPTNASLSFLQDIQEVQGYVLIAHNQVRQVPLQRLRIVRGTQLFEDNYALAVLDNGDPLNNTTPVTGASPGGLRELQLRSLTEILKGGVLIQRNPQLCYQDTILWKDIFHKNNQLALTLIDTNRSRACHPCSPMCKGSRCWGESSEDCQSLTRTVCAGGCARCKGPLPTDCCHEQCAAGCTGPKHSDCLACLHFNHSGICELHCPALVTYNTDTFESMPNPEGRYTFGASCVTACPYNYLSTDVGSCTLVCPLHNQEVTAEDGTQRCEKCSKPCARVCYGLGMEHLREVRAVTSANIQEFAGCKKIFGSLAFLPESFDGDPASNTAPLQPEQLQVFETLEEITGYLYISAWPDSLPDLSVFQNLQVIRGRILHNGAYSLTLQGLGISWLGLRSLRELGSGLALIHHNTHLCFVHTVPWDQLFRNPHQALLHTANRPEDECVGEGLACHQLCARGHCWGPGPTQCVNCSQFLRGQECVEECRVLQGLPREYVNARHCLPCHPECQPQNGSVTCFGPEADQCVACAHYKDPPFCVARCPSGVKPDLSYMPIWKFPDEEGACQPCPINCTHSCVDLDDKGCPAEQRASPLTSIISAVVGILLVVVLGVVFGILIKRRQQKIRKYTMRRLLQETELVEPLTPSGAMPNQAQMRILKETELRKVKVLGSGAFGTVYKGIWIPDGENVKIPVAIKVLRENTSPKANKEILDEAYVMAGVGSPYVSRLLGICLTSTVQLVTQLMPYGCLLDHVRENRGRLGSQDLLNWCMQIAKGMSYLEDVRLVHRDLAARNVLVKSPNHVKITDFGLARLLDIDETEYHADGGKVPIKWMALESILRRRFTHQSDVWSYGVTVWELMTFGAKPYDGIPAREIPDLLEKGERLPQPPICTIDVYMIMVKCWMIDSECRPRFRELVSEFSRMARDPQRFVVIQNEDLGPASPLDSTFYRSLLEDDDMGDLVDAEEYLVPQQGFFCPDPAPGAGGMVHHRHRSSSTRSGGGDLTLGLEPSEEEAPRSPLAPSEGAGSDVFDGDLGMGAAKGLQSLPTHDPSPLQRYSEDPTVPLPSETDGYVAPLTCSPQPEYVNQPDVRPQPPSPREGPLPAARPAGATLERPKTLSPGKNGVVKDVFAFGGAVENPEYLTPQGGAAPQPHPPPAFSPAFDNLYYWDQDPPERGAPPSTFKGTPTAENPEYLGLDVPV
Chain of RAF proto-oncogene serine/threonine-protein kinase (P04049 whole entry): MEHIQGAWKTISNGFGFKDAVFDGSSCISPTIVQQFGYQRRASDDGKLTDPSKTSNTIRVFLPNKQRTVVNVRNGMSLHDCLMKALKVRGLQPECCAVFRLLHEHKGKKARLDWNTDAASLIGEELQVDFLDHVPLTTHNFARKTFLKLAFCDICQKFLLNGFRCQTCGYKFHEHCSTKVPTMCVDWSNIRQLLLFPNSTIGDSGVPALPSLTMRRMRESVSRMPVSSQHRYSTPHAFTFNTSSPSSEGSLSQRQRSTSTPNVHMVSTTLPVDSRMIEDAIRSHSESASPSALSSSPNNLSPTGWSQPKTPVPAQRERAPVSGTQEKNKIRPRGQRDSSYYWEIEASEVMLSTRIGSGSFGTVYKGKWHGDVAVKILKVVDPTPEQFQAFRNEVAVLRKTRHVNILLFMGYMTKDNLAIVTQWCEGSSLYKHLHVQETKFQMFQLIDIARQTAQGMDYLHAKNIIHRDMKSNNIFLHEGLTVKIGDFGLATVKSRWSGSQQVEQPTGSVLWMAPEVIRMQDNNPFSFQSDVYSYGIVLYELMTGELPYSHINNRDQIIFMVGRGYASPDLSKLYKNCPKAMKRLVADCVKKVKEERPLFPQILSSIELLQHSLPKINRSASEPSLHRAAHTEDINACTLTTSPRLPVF
Chain of CDK3/cyclin E (P24864 whole entry): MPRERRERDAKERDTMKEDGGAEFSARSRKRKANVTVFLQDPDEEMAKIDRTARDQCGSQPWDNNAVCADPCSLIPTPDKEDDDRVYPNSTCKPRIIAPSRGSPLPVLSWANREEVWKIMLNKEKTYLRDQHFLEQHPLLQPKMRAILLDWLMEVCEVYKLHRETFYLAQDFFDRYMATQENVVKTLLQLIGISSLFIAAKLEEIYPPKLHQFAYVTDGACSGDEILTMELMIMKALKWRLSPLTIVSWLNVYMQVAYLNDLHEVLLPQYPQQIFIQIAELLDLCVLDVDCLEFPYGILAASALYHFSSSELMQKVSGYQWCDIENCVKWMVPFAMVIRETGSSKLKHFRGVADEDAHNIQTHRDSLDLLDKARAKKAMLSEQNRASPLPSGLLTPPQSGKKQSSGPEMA
Chain of CDK3/cyclin E (O96020 whole entry): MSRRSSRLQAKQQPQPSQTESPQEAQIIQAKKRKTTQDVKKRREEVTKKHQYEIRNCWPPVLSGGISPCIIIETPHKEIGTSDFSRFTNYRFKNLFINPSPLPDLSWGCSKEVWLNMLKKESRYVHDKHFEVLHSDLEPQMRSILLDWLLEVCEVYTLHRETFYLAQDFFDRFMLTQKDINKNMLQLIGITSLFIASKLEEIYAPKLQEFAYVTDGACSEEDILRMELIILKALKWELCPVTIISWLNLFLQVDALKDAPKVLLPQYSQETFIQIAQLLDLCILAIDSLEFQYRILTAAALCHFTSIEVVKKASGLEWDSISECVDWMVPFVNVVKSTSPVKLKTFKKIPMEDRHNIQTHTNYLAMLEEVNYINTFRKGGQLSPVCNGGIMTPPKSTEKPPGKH
Chain of CDK3/cyclin E (Q00526 whole entry): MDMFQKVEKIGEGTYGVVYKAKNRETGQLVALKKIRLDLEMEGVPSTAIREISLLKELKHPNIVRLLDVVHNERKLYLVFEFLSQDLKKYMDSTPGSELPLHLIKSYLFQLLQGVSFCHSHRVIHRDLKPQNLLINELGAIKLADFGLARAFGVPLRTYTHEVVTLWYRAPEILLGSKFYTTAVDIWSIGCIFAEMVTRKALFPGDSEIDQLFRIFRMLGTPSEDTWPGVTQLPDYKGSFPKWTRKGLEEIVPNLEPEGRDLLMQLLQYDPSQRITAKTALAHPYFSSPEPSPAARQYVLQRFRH
Chain of Ribosomal protein S6 kinase beta-1 (P23443 whole entry): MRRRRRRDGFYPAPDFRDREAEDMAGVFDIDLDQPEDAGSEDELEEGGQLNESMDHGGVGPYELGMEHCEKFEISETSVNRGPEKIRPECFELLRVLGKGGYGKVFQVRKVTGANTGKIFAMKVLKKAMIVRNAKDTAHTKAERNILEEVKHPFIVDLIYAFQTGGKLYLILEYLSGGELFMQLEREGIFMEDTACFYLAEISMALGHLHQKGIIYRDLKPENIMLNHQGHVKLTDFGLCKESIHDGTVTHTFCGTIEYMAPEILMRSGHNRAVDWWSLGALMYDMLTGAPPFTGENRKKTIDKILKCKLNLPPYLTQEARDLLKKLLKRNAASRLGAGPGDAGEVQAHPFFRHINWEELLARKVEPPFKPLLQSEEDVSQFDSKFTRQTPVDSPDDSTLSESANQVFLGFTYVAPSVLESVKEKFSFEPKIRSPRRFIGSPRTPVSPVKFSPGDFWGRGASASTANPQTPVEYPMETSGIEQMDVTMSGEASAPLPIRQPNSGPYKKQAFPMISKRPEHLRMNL

In the case of `Cc1c(C(=O)N2CCOc3ccc(-c4ccc(N)nc4)cc3C2)ccc(S(C)(=O)=O)c1F`, the concentration at 4 h [1] is reported as 18.6 µM, the Cmax [2] is reported as 0.707 µM and the Cmax [3] is reported as 1.3 µM. For the same molecule, the concentration at 4 h [4] was 17.8 µM, the IC50 [5] was greater than 10 µM and the concentration at 1 h [6] was 32.6 µM. The concentration at 4 h [7] was 21.3 µM, the IC50 [8] was greater than 3.5 µM and the inhibition in vivo at 100 mg/kg [9] was -12%. For the same molecule, the IC50 [10] was greater than 3.5 µM, the Cp [11] was “BLD” and the inhibition in vivo at 100 mg/kg [12] was 85%. It also gave an IC50 [13] greater than 3.5 µM, an inhibition in vivo at 100 mg/kg [14] of -2% and a concentration at 16 h [15] of 7.34 µM. For the same molecule, the IC50 [16] was greater than 3.5 µM, the remaining at 0.5 h [17] was 65% and the Cmax [18] was 4.12 µM. For the same molecule, the IC50 [19] was greater than 3.5 µM, the inhibition in vivo at 100 mg/kg [20] was 85% and the inhibition in vivo at 100 mg/kg [21] was -19%. It also gave a concentration at 8 h [22] of 16.5 µM, an inhibition in vivo at 100 mg/kg [23] of 98% and an inhibition in vivo at 100 mg/kg [24] of 94%. The Vd [25] was 1.96 L/kg, the IC50 [26] was greater than 3 µM and the inhibition in vivo at 100 mg/kg [27] was 51%. For the same molecule, the clearance [28] was 45.8 mL/min/kg.
